In the array DNA melting data of Ke et al. (doi:10.1101/2024.01.08.574731) one finds folding enthalpy and Tm data, which are given here for 37 sequences.

Data set [1] is described as follows: folding enthalpy; higher = less favourable; fluorescence melt of hairpins on a sequencing array, two-state fit. As to conditions: sodium 0.088 M. The procedure, abridged: (§1)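 With Cy3 and quencher oligos annealed, library hairpins on a sequenced MiSeq flow cell were imaged for Cy3 fluorescence in 50 mM Na-HEPES pH 8.0, 25 mM NaCl, in 2.5 °C steps up to 60 °C. Melting temperature and folding enthalpy were derived from bootstrapped two-state fits of signals normalised to pre-quench Cy3 and to control constructs. Four replicates were combined by inverse variance, with fitted temperatures raised by 9.35 °C to match UV melts.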

Data set [2] can be described thus: melting temperature; fluorescence melt of hairpins on a sequencing array, two-state fit, raised by 9.35 °C to match UV melts. The following applies: sodium 0.088 M. The procedure, abridged:
as §1

Turning to GAGGGGAAACCCTC (((((....))))), the folding enthalpy in data set [1] was -103 kJ/mol. For the same sequence, the Tm in data set [2] was 54 °C.
Taken in the same sequence, the figures for GAGGGGCGAAAGCCCTC (((.(((....)))))) were -42.4 kJ/mol and 55.5 °C.
The corresponding values for GAGGGGGGAAACCCTCTC (((.(((....))).))) are -116 kJ/mol and 53.7 °C.
The corresponding values for GAGGGGGGAAACTCCCTC (((((.(....).))))) are -143 kJ/mol and 53.2 °C.
On to GAGGGTACGAAAGTACTC (((..(((....)))))), for which the folding enthalpy in data set [1] is -49.7 kJ/mol. For the same sequence, the Tm in data set [2] turned out to be 36.9 °C.
Taken in the same sequence, the figures for GAGGGTGGAAACACCCCC (.(((((....))))).) were -44.8 kJ/mol and 44.8 °C.
The corresponding values for GAGGGTGGAAACACCTTC ((.((((....)))).)) are -66.4 kJ/mol and 47 °C.
Taken in the same sequence, the figures for GAGGGTGGAAACATCCTC ((((.((....)).)))) were -162 kJ/mol and 50.5 °C.
GAGGTAACGAAAGTTCTC (((..(((....)))))): the folding enthalpy in data set [1] was -46.4 kJ/mol. Further, the Tm in data set [2] was 29 °C.
GAGGTACCGAAAGGTCTC (((..(((....)))))): the folding enthalpy in data set [1] is -73.1 kJ/mol. Moreover, the Tm in data set [2] came out at 31.4 °C.
Taken in the same sequence, the figures for GAGGTAGAAATACCTC ((((((....)))))) were -140 kJ/mol and 50.2 °C.
Taken in the same sequence, the figures for GAGGTAGGAAACCACCTC (((((.(....).))))) were -130 kJ/mol and 42.2 °C.
Taken in the same sequence, the figures for GAGGTAGGAAACTGCTTC ((.(.((....)).).)) were -65.2 kJ/mol and 26.7 °C.
With GAGGTCCCGAAAGGGCTC (((..(((....)))))), the folding enthalpy in data set [1] is -57.2 kJ/mol. In addition, the Tm in data set [2] came to 37.6 °C.
Taken in the same sequence, the figures for GAGGTCCGAAAGGACTC (((.(((....)))))) were -49.9 kJ/mol and 47.9 °C.
Taken in the same sequence, the figures for GAGGTCCGAAAGGATCTC (((.(((....))).))) were -158 kJ/mol and 59.6 °C.
As to GAGGTGGGAAACCACCTC (((((((....))))))), in data set [1], the folding enthalpy was -130 kJ/mol. In addition, in data set [2], the Tm amounted to 69.2 °C.
In the case of GAGGTGGGAAACCGTCTC (((..((....))..))), the folding enthalpy in data set [1] is -34.4 kJ/mol. In data set [2], the Tm came to 31.1 °C.
Taken in the same sequence, the figures for GAGGTGGGAAACTACCTC (((((.(....).))))) were -172 kJ/mol and 49.7 °C.
Taken in the same sequence, the figures for GAGGTTGGAAACAATCTC (((.(((....))).))) were -148 kJ/mol and 44.1 °C.
Taken in the same sequence, the figures for GAGTAAGGAAACTTACTC (((((((....))))))) were -180 kJ/mol and 52.1 °C.
Turning to GAGTAAGGAAACTTGCTC (((.(((....))).))), the folding enthalpy in data set [1] is -116 kJ/mol. Besides, the Tm in data set [2] amounted to 40.3 °C.
Taken in the same sequence, the figures for GAGTACACGAAAGTGCTC (((..(((....)))))) were -62.2 kJ/mol and 33.7 °C.
GAGTACGAAAGTAACCTC ((((((....)))..))): in data set [1], the folding enthalpy is -61.7 kJ/mol. Moreover, the Tm in data set [2] came out at 27.8 °C.
As to GAGTACGAAAGTATCCTC ((((((....)))..))), in data set [1], the folding enthalpy was -73.8 kJ/mol. Moreover, in data set [2], the Tm was found to be 25.4 °C.
Taken in the same sequence, the figures for GAGTACGAAAGTATGCTC ((((((....)))..))) were -87.2 kJ/mol and 31.5 °C.
The corresponding values for GAGTACGCGAAAGCGCTC (((..(((....)))))) are -42 kJ/mol and 34.6 °C.
Taken in the same sequence, the figures for GAGTAGCGAAAGCTGCTC (((.(((....))).))) were -153 kJ/mol and 60.1 °C.
As to GAGTAGGGAAACCTGCTC (((.(((....))).))), in data set [1], the folding enthalpy is -144 kJ/mol. In addition, the Tm in data set [2] was 48.5 °C.
The corresponding values for GAGTCAGGAAACTGATTC ((.((((....)))).)) are -113 kJ/mol and 39.8 °C.
The corresponding values for GAGTCCCGAAAGGGGCTC (((.(((....))).))) are -121 kJ/mol and 69.2 °C.
Taken in the same sequence, the figures for GAGTCCCGAAAGGGTCTC (((.(((....))).))) were -128 kJ/mol and 53 °C.
Regarding GAGTCCGAAAGGAAACTC ((((((....)))..))), in data set [1], the folding enthalpy was -81.3 kJ/mol. Also, the Tm in data set [2] worked out at 40.2 °C.
As to GAGTCCGAAAGGAAGCTC ((((((....)))..))), in data set [1], the folding enthalpy was -73.7 kJ/mol. Further, in data set [2], the Tm came out at 37.4 °C.
GAGTCCGAAAGGACACTC ((((((....)))..))): the folding enthalpy in data set [1] is -52.4 kJ/mol. Further, the Tm in data set [2] stood at 54.4 °C.
The corresponding values for GAGTCCGAAAGGACCTC ((((((....))).))) are -55.1 kJ/mol and 54.5 °C.
The corresponding values for GAGTCCGGAAACGGATTC ((.((((....)))).)) are -103 kJ/mol and 49.9 °C.
